Usually Ki stands for a dissociation constant, usually derived from enzyme kinetics or from competition with a known ligand. Read a low Ki as tighter binding.

The structures appear in SMILES notation.

For assay [1], the target named is Protein kinase C delta type (Mus musculus, UniProt P28867, F243G). Put plainly: Displacement of [3H]PDBu from protein kinase C delta C1b domain mutant (F13G). The procedure, abridged:
(§1)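 PKCδ C1b domain, wild type or sequence-confirmed point mutant, expressed as a GST-fusion protein in E. coli and used purified or as total lysate. Incubated 5 min at 18 °C with [3H]PDBu, […] phosphatidylserine, 1 mM EGTA and varied unlabeled ligand. Protein was precipitated with 35% poly(ethylene glycol) and centrifuged, and supernatant and pellet radioactivity counted. Ki was calculated from final ligand concentrations.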
(In general: In a radioligand displacement assay an active substance lowers the binding of a labelled ligand.)

Assay [2] addresses Protein kinase C delta type (Mus musculus, UniProt P28867, L250G). Put plainly: Displacement of [3H]PDBu from protein kinase C delta C1b domain mutant (L20G). The essentials:
as §1

Assay [3] deals with Protein kinase C delta type (Mus musculus, UniProt P28867, P241G). Description: Displacement of [3H]-PDBu from protein kinase C delta C1b domain mutant (P11G). The procedure, abridged: as §1
Sequence of Protein kinase C delta type (Mus musculus, UniProt P28867, P241G) (P28867 whole entry P241G, the tested form may be a part): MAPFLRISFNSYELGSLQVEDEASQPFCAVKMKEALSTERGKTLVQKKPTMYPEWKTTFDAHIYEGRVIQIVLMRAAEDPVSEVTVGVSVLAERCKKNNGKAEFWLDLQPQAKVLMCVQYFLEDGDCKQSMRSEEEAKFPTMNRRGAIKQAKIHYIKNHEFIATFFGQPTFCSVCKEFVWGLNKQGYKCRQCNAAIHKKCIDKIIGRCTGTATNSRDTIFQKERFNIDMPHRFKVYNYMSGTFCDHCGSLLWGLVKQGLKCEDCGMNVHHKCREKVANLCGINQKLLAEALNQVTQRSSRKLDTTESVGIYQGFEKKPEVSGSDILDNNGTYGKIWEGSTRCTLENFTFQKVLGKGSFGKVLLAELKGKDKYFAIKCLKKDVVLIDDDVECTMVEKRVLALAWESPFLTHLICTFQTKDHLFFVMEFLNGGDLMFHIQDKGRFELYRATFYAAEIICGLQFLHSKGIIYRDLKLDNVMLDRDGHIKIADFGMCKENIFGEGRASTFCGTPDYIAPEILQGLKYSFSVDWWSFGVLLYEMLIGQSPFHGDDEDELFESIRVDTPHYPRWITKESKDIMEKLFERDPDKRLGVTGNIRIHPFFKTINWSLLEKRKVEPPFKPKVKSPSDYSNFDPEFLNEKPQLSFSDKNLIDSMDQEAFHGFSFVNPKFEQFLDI
Assay [4] addresses Protein kinase C delta type (Mus musculus, UniProt P28867, Q257V). Description: Displacement of [3H]PDBu from protein kinase C delta C1b domain mutant (Q27V). The essentials:
as §1

The target in assay [5] is Protein kinase C delta type (Mus musculus, UniProt P28867, T242G). Description: Displacement of [3H]PDBu from protein kinase C delta C1b domain mutant (T12G). The procedure, abridged:
as §1

Assay [6] addresses Protein kinase C delta type (Mus musculus, UniProt P28867, T8G). Description: Displacement of [3H]PDBu from protein kinase C delta C1b domain mutant (T8G). The procedure, abridged: as §1
Assay [7] addresses Protein kinase C delta type (Mus musculus, UniProt P28867). Description: Displacement of [3H]PDBu from protein kinase C delta C1b domain (Wild type). The procedure, abridged:
as §1

For assay [8], the target named is Protein kinase C delta type (Mus musculus, UniProt P28867, W252G). Description: Displacement of [3H]PDBu from protein kinase C delta C1b domain mutant (W22G).
Sequence of Protein kinase C delta type (Mus musculus, UniProt P28867, W252G) (P28867 whole entry W252G, the tested form may be a part): as the sequence (P28867 whole entry P241G, the tested form may be a part) above, with G241P, W252G counted along it

Sequence of Protein kinase C delta type (Mus musculus, UniProt P28867) (P28867 whole entry, the tested form may be a part): as the sequence (P28867 whole entry P241G, the tested form may be a part) above, with G241P counted along it
Sequence of Protein kinase C delta type (Mus musculus, UniProt P28867, T8G) (P28867 whole entry, looked up, stated change not applied, the tested form may be a part): as the sequence (P28867 whole entry P241G, the tested form may be a part) above, with G241P counted along it
Sequence of Protein kinase C delta type (Mus musculus, UniProt P28867, L250G) (P28867 whole entry L250G, the tested form may be a part): as the sequence (P28867 whole entry P241G, the tested form may be a part) above, with G241P, L250G counted along it
Sequence of Protein kinase C delta type (Mus musculus, UniProt P28867, T242G) (P28867 whole entry T242G, the tested form may be a part): as the sequence (P28867 whole entry P241G, the tested form may be a part) above, with G241P, T242G counted along it
Sequence of Protein kinase C delta type (Mus musculus, UniProt P28867, F243G) (P28867 whole entry F243G, the tested form may be a part): as the sequence (P28867 whole entry P241G, the tested form may be a part) above, with G241P, F243G counted along it
Sequence of Protein kinase C delta type (Mus musculus, UniProt P28867, Q257V) (P28867 whole entry Q257V, the tested form may be a part): as the sequence (P28867 whole entry P241G, the tested form may be a part) above, with G241P, Q257V counted along it

Turning to `C=C(C)[C@@]12OC3(c4ccccc4)O[C@@H]1[C@@H]1C4O[C@]4(CO)[C@@H](O)[C@]4(O)C(=O)C(C)=C[C@H]4[C@@]1(O3)[C@H](C)[C@H]2OC(=O)/C=C/c1ccccc1` (stereo partly drawn) [THYMELEATOXIN], the Ki in assay [1] was 7.8 nM; in assay [2] it was 11.3 nM; in assay [3], 417 nM; in assay [4], 47.1 nM; in assay [5], 19.1 nM; in assay [6], 86.6 nM. This molecule also had a Ki in assay [7] of 2.71 nM.

For `CC(C)[C@H]1C(=O)N[C@H](CO)Cc2c[nH]c3cccc(c23)N1C` [INDOLACTUM], the Ki in assay [1] stood at 10.9 nM; in assay [2], 66.2 nM; in assay [3] it was 7080 nM; in assay [4] it was 1100 nM; in assay [5] it was 25.3 nM; in assay [6], 658 nM.

On to `CCCC(=O)O[C@@H]1[C@@H](C)[C@@]2(O)[C@@H](C=C(CO)C[C@]3(O)C(=O)C(C)=C[C@@H]23)[C@@H]2C(C)(C)[C@]12OC(=O)CCC`, for which the Ki was 0.82 nM in assay [1]; 6.59 nM in assay [2]; 210 nM in assay [3]; 14.2 nM in assay [4]; 1.24 nM in assay [5]; 18.4 nM in assay [6]. For the same molecule, the Ki was 25 nM in assay [8] and 0.351 nM in assay [7].

For `CC1=CC23C(=O)[C@@H](C=C(CO)[C@@H](O)[C@]2(O)[C@H]1OC(=O)c1ccccc1)[C@H]1[C@@H](C[C@H]3C)C1(C)C`, the Ki in assay [1] stood at 0.15 nM; in assay [2], 1.08 nM; in assay [3] it was 10.8 nM; in assay [4], 1.41 nM; in assay [5], 0.72 nM; in assay [6], 3.14 nM. The molecule also registered a Ki in assay [7] of 0.13 nM.
